≈ marks a conversion by molar mass, not a printed value. Calls of active or inactive are those of the source. The calls are words filed in the database; no cut-off is given here.
What was measured:
[1] = system: Staphylococcus aureus; assay: Antibacterial activity against methicillin-resistant Staphylococcus aureus ATCC 33591 after 24 hrs by broth microdilution method; assay type: functional
In short: (§1)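 Broth microdilution following NCCLS M7-A6 (2003), with inoculum at the recommended densities. Isolates were placed into panel wells with an autoinoculator and grown in cation-adjusted Mueller-Hinton broth at 35°C in ambient air for overnight to 24 h. Panels were read by eye, and the MIC was taken as no visible growth.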

[2] = system: Staphylococcus aureus; assay: Antibacterial activity against methicillin-resistant Staphylococcus aureus 78-13607A after 24 hrs by broth microdilution method; assay type: functional; in short: as §1

| SMILES | MIC ([1]; ATCC 33591, 24 h) [µg/mL] | MIC [2] [µg/mL] | Activity [1] | Activity [2] |
| --- | --- | --- | --- | --- |
| CC[C@H]1OC(=O)[C@H](C)[C@@H](O[C@H]2C[C@@](C)(OC)[C@@H](O)[C@H](C)O2)[C@H](C)[C@@H](O[C@@H]2O[C@H](C)C[C@H](N(C)C)[C@H]2O)[C@](C)(O)C[C@@H](C)C(=O)[C@H](C)[C@@H](O)[C@]1(C)O [ERYTHROMYCIN] | > 8 | 0.25 (≈ 0.341 µM) |  |  |
| CC(=O)NC[C@H]1CN(c2ccc(N3CCOCC3)c(F)c2)C(=O)O1 |  |  | Active | Active |

Reference: ChEMBL document CHEMBL1157314, “Antibacterial, partially acetylated oligorhamnosides from Cleistopholis patens” (2006)
